Assay results: publication PMC3755622 (Archives of biochemistry and biophysics, 2013)
Blank lines part the entries; values can stand above or below the compound they belong to.

Columns and labels:
Type in all cases: biochemical, Prunus dulcis
[1] = target: sweet almond β-glucosidase; experiment: inhibition of pNPG hydrolysis, p-nitrophenolate at […] nm; settings: pNPG about 0.1 mM, pH 6.3, 25°C; not detectably hydrolysed
[2] = tested on: sweet almond β-glucosidase; experiment: KM as Ki from inhibition of pNPG hydrolysis at […] nm; settings: pH 6.3, 0.01 M MES, 0.01 M NaCl, 4.6% v/v DMSO, 25°C; kcat calculated from kcat/KM and KM
[3] = tested on: sweet almond β-glucosidase; experiment: initial velocity, stopped assay, glucose by hexokinase / G6PDH; settings: pH 6.3, 0.01 M MES, 0.01 M NaCl, 4.6% v/v DMSO, 25°C, H2O
How it was run: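 Chromatographically purified almond enzyme (65 kD), diluted from stock in 0.01 M MES/0.01 M NaCl pH 6.3, added to about 2 μg/mL to start the reaction at 25.0 °C. Thioglucoside substrate came from DMSO stock. Aliquots were withdrawn and glucose measured by coupled yeast hexokinase/L. mesenteroides G6PDH (10 mM ATP, 5 mM MgSO4, 1 mM NAD+, pH 7.5), reading NADH at 340 nm. Km came from non-linear Michaelis-Menten fit.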

[4] = tested on: sweet almond β-glucosidase; experiment: p-nitrophenolate absorbance at […] nm; settings: pH 6.3, 0.01 M MES, 0.01 M NaCl, 4.6% v/v DMSO, 25°C

Ki [1]: 8.7 mM
SMILES: OC[C@H]1O[C@@H](SC2=NCCS2)[C@H](O)[C@@H](O)[C@@H]1O [GlcSTaz, 2-thiazolinyl1-thio-β-D-glucopyranoside]

Km [2]: 2700 µM
SMILES: OC[C@H]1O[C@@H](Sc2nc3ccccc3o2)[C@H](O)[C@@H](O)[C@@H]1O [GlcSBox, 2-benzoxazolyl 1-thio β-D-glucopyranoside]

Km [3]: 2500 µM
SMILES: OC[C@H]1O[C@@H](Sc2nc3ccccc3[nH]2)[C@H](O)[C@@H](O)[C@@H]1O [GlcSBiz, 2'-benzimidazolyl 1-thio-β-D-glucopyranoside]

Km [2]: 47000 µM
SMILES: Cn1c(S[C@@H]2O[C@H](CO)[C@@H](O)[C@H](O)[C@H]2O)nc2ccccc21 [GlcS(N-Me)Biz, 1'-methylbenzimidazol-2'-yl 1-thio-β-D-glucopyranoside]

Km [4]: 2500 µM
SMILES: O=[N+]([O-])c1ccc(O[C@@H]2O[C@H](CO)[C@@H](O)[C@H](O)[C@H]2O)cc1 [pNPG, p-nitrophenyl β-D-glucopyranoside]
